Laboratory results as given in ChEMBL document CHEMBL1649306, “Arylimidamide DB766, a potential chemotherapeutic candidate for Chagas' disease treatment” (Antimicrob Agents Chemother, 2010).
The source made the active and inactive calls. No cut-off for these calls is given here.

Assays:
Mus musculus = test: Toxicity in […](H-2k) mouse assessed as effect on creatine kinase level at 100 mg/kg/day, ip; assay type: organism-based; set-up: route intraperitoneal; settings: in vivo
Trypanosoma cruzi [1] = test: Antitrypanosomal activity against Trypanosoma cruzi Y epimastigotes after 24 hrs by light microscopy; assay type: functional, organism-based
In short: (§1)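 Epimastigotes from 5-day exponential cultures, 5 × 10^6 parasites/ml in LIT medium, incubated at 28°C up to 96 h with DB766 0 to 32 μM or Bz 0 to 250 μM. Counted daily in a Neubauer chamber. IC50 averaged from at least three determinations in duplicate.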

Trypanosoma cruzi [2] = test: Antitrypanosomal activity against Trypanosoma cruzi 855 epimastigotes after 24 hrs by light microscopy; assay type: functional, organism-based; settings: Trypanosoma cruzi, 855, 24 h; in short: as §1
Trypanosoma cruzi [3] = test: Antitrypanosomal activity against Trypanosoma cruzi Y bloodstream forms infected in Swiss-Webster mouse assessed as survival of mouse at 25 mg/kg/day, ip administered 5 days postinfection for 10 consecutive days measured on day 120; assay type: functional, organism-based
In short: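 Male Swiss mice infected i.p. with 10^4 Y strain bloodstream forms. Given 0.2 ml i.p. at 5 and 8 dpi, or daily for 10 days from 5 dpi; reference drug given by gavage. Parasitemia measured by the Pizzi-Brener method, cumulative mortality checked daily to 120 dpi, n ≥ 6 per group.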

Trypanosoma cruzi [4] = test: Antitrypanosomal activity against Trypanosoma cruzi Y bloodstream forms infected in Swiss-Webster mouse assessed as reduction in parasite-induced weight loss in mouse at 25 mg/kg/day, ip administered 5 days postinfection for 10 consecutive days measured on day 120; assay type: functional, organism-based
In short: (§2)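 Body weight of infected, treated mice followed from 0 to 120 dpi.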

Trypanosoma cruzi [5] = test: Antitrypanosomal activity against Trypanosoma cruzi Columbian bloodstream forms infected in C3H mouse assessed as reduction in parasite-induced weight loss at 100 mg/kg/day, po administered 5 days postinfection for 10 consecutive days measured after 120 days; assay type: functional, organism-based; in short: as §2

## CC(C)Oc1cc(NC(=N)c2ccccn2)ccc1-c1ccc(-c2ccc(NC(=N)c3ccccn3)cc2OC(C)C)o1
Mus musculus
  Activity: Non-toxic
Trypanosoma cruzi [1]
  IC50: 70 nM
  IC90: 220 nM
Trypanosoma cruzi [2]
  IC50: 90 nM
  IC90: 330 nM
Trypanosoma cruzi [3]
  Activity: Active
Trypanosoma cruzi [4]
  Activity: inactive
Trypanosoma cruzi [5]
  Activity: inactive
